Non-standard residues stand in square brackets, D forms with d. Residues, ends and D or L forms follow the SMILES beside them. *: point of attachment. Arg(NO2) = N=C(NCCC[C@H](N)C(=O)O)N[N+](=O)[O-]; NMeDab = CN[C@@H](CCN)C(=O)O; Orn = NCCC[C@H](N)C(=O)O; Dab = NCC[C@H](N)C(=O)O; Cbz = O=C(OCc1ccccc1)*; OtBu = CC(C)(C)O*
Target: not listed separately
Test: Binding affinity against bovine brain nNOS (neuronal).

SMILES	Ki [µM]
NCCC[C@H](NC(=O)[C@@H](N)CCC/N=C(/N)N[N+](=O)[O-])C(N)=O (H-[Arg(NO2)]-[Orn]-NH2)	0.33
NCCCC[C@H](NC(=O)[C@@H](N)CCC/N=C(\N)N[N+](=O)[O-])C(N)=O (H-[Arg(NO2)]-Lys-NH2)	0.45

Tested on: not listed separately
Test: Ratio of binding affinity of eNOS to nNOS
How it was run: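 Ratio of apparent Ki values (eNOS Ki over nNOS Ki). Recombinant bovine eNOS and nNOS were isolated from E. coli expression. NO formation was followed by the hemoglobin capture assay with 10 µM L-arginine and at least three inhibitor concentrations.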

SMILES	Ratio
NCCCNC(=O)[C@@H](N)CCC/N=C(\N)N[N+](=O)[O-]	163
CC(C)(C)OC(=O)[C@H](CCN)NC(=O)[C@@H](N)CCC/N=C(\N)N[N+](=O)[O-] (H-[Arg(NO2)]-[Dab]-OtBu)	28
NCCCCN(CC(N)=O)C(=O)[C@@H](N)CCC/N=C(\N)N[N+](=O)[O-]	4
NCCCCNC(=O)[C@@H](N)CCC/N=C(\N)N[N+](=O)[O-]	200
CN(C(=O)[C@@H](N)CCC/N=C(\N)N[N+](=O)[O-])[C@@H](CCN)C(N)=O	40
COC(=O)[C@H](CCN)NC(=O)[C@@H](N)CCC/N=C(\N)N[N+](=O)[O-] (H-[Arg(NO2)]-[Dab]-OMe)	798
NCCCN(CC(N)=O)C(=O)[C@@H](N)CCC/N=C(\N)N[N+](=O)[O-]	3.5
CC(=O)N[C@@H](CCC/N=C(\N)N[N+](=O)[O-])C(=O)N[C@@H](CCN)C(N)=O (Ac-[Arg(NO2)]-[Dab]-NH2)	9
NCC[C@H](NC(=O)[C@@H](N)CCC/N=C(\N)N[N+](=O)[O-])C(=O)O (H-[Arg(NO2)]-[Dab]-OH)	3.5
CN(C(=O)[C@@H](N)CCC/N=C(\N)N[N+](=O)[O-])[C@@H](CCCN)C(N)=O	135
NCC[C@H](NC(=O)[C@H](CCC/N=C(\N)N[N+](=O)[O-])NC(=O)OCc1ccccc1)C(N)=O (Cbz-[Arg(NO2)]-[Dab]-NH2)	16
NCCNC(=O)[C@@H](N)CCC/N=C(\N)N[N+](=O)[O-]	368
CN(C(=O)[C@@H](N)CCC/N=C(\N)N[N+](=O)[O-])[C@@H](CCCCN)C(N)=O	86
NCCN(CC(N)=O)C(=O)[C@@H](N)CCC/N=C(\N)N[N+](=O)[O-]	3

Target: T1, Nitric oxide synthase, inducible (Mus musculus, UniProt P29477)
T1 sequence (P29477 whole entry): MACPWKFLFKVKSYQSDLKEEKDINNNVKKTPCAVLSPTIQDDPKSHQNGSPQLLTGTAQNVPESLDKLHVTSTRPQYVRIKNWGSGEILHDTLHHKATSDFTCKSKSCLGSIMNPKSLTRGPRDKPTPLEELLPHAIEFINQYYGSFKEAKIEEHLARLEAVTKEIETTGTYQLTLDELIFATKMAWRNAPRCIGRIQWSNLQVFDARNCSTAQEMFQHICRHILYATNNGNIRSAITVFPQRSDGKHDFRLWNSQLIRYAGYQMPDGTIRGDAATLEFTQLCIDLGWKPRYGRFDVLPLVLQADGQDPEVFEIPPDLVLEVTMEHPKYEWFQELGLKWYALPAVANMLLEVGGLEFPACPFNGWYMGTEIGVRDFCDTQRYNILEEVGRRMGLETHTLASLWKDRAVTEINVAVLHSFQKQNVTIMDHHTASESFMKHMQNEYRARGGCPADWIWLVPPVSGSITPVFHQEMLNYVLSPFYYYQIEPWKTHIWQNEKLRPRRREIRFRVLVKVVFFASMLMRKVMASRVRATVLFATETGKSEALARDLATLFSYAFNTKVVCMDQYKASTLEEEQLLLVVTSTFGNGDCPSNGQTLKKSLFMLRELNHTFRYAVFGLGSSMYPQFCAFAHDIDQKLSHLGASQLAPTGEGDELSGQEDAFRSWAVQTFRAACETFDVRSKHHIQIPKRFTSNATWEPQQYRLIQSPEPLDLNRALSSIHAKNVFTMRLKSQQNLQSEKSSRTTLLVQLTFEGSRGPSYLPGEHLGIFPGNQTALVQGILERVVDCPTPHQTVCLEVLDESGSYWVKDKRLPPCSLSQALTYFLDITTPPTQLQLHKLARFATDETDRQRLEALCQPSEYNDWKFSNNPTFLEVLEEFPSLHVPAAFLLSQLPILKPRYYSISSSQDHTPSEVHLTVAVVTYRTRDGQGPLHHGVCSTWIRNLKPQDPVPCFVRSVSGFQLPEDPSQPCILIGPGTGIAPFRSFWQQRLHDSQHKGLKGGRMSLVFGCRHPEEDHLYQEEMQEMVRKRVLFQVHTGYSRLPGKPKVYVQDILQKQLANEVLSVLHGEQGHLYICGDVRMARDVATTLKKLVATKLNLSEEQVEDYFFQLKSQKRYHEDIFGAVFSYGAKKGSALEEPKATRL
Test: not given

SMILES	Ki [µM]
N=C(NCCC[C@H](N)C(=O)NCCCCN)N[N+](=O)[O-]	108
CC(=O)N[C@@H](CCCNC(=N)N[N+](=O)[O-])C(=O)N[C@@H](CCN)C(N)=O (Ac-[Arg(NO2)]-[Dab]-NH2)	2600
NCCCCN(CC(N)=O)C(=O)[C@@H](N)CCC/N=C(\N)N[N+](=O)[O-]	1100
N=C(NCCC[C@H](N)C(=O)NCCCN)N[N+](=O)[O-]	118
N=C(NCCC[C@H](NC(=O)OCc1ccccc1)C(=O)N[C@@H](CCN)C(N)=O)N[N+](=O)[O-] (Cbz-[Arg(NO2)]-[Dab]-NH2)	1600
N=C(NCCC[C@H](N)C(=O)N[C@@H](CCN)C(=O)O)N[N+](=O)[O-] (H-[Arg(NO2)]-[Dab]-OH)	1210
CN(C(=O)[C@@H](N)CCCNC(=N)N[N+](=O)[O-])[C@@H](CCN)C(N)=O (H-[Arg(NO2)]-[NMeDab]-NH2)	340
N=C(NCCC[C@H](N)C(=O)N(CCN)CC(N)=O)N[N+](=O)[O-]	760
CN(C(=O)[C@@H](N)CCC/N=C(\N)N[N+](=O)[O-])[C@@H](CCCN)C(N)=O	1300
COC(=O)[C@H](CCN)NC(=O)[C@@H](N)CCCNC(=N)N[N+](=O)[O-] (H-[Arg(NO2)]-[Dab]-OMe)	27
CC(C)(C)OC(=O)[C@H](CCN)NC(=O)[C@@H](N)CCCNC(=N)N[N+](=O)[O-] (H-[Arg(NO2)]-[Dab]-OtBu)	413
N=C(NCCC[C@H](N)C(=O)N(CCCN)CC(N)=O)N[N+](=O)[O-]	1000
CN(C(=O)[C@@H](N)CCC/N=C(\N)N[N+](=O)[O-])[C@@H](CCCCN)C(N)=O	1900
N=C(NCCC[C@H](N)C(=O)NCCN)N[N+](=O)[O-]	100

Target: T2, Nitric oxide synthase 3 (Bos taurus, UniProt P29473)
T2 sequence (P29473 whole entry): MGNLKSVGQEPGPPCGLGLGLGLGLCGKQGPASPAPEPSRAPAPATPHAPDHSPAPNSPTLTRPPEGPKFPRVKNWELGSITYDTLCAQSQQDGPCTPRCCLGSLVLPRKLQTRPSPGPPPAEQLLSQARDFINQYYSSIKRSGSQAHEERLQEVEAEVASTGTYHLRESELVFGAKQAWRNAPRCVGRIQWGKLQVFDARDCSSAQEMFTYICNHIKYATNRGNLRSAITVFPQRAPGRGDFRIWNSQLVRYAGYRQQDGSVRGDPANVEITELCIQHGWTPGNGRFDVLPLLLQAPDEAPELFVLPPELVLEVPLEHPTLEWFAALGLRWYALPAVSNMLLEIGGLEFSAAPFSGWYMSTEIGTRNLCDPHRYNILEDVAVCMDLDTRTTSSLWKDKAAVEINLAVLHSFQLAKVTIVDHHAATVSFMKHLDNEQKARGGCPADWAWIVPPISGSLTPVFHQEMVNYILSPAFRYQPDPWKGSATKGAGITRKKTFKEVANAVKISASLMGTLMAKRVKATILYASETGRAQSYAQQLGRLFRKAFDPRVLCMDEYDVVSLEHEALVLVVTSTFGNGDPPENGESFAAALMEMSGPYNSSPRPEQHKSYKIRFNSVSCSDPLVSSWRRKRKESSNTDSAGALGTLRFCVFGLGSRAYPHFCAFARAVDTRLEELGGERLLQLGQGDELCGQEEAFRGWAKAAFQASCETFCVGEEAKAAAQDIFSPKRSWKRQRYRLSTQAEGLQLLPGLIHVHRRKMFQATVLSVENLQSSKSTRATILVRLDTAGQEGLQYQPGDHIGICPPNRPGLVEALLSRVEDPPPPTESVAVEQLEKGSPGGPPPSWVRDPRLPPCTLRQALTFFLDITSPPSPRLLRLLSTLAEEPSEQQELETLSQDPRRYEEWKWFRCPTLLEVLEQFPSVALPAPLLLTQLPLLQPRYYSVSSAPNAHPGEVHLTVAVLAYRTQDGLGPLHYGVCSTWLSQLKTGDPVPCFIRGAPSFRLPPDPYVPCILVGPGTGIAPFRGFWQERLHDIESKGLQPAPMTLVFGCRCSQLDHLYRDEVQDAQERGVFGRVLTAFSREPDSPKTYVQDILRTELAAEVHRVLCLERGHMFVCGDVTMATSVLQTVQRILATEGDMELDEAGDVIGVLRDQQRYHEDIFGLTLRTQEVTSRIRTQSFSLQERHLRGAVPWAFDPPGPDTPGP
Test: not given

SMILES	Ki [µM]
N=C(NCCC[C@H](N)C(=O)NCCCCN)N[N+](=O)[O-]	70
CC(=O)N[C@@H](CCCNC(=N)N[N+](=O)[O-])C(=O)N[C@@H](CCN)C(N)=O (Ac-[Arg(NO2)]-[Dab]-NH2)	263
NCCCCN(CC(N)=O)C(=O)[C@@H](N)CCC/N=C(\N)N[N+](=O)[O-]	197
N=C(NCCC[C@H](N)C(=O)NCCCN)N[N+](=O)[O-]	213
N=C(NCCC[C@H](NC(=O)OCc1ccccc1)C(=O)N[C@@H](CCN)C(N)=O)N[N+](=O)[O-] (Cbz-[Arg(NO2)]-[Dab]-NH2)	827
N=C(NCCC[C@H](N)C(=O)N[C@@H](CCN)C(=O)O)N[N+](=O)[O-] (H-[Arg(NO2)]-[Dab]-OH)	98
CN(C(=O)[C@@H](N)CCCNC(=N)N[N+](=O)[O-])[C@@H](CCN)C(N)=O (H-[Arg(NO2)]-[NMeDab]-NH2)	95
N=C(NCCC[C@H](N)C(=O)N(CCN)CC(N)=O)N[N+](=O)[O-]	55.5
CN(C(=O)[C@@H](N)CCC/N=C(\N)N[N+](=O)[O-])[C@@H](CCCN)C(N)=O	623
COC(=O)[C@H](CCN)NC(=O)[C@@H](N)CCCNC(=N)N[N+](=O)[O-] (H-[Arg(NO2)]-[Dab]-OMe)	463
CC(C)(C)OC(=O)[C@H](CCN)NC(=O)[C@@H](N)CCCNC(=N)N[N+](=O)[O-] (H-[Arg(NO2)]-[Dab]-OtBu)	288
N=C(NCCC[C@H](N)C(=O)N(CCCN)CC(N)=O)N[N+](=O)[O-]	108
CN(C(=O)[C@@H](N)CCC/N=C(\N)N[N+](=O)[O-])[C@@H](CCCCN)C(N)=O	631
N=C(NCCC[C@H](N)C(=O)NCCN)N[N+](=O)[O-]	199
